Assay outcomes: PubChem BioAssay, Broad Institute
GSIS activator – GLuc luminescence reporter in INS-1E cells, primary screen for activators of glucose-dependent secretion of insulin | INS-1E GLuc reporter insulin secretion, 2-3 h | activation, % at 16.6 µM | actives 0.61% (n = 370,000);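 active = lowest replicate activation of at least 40%, so every replicate reaches that level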
Xi reactivation – activators of inactive X chromosome reactivation, primary screen, imaging, XiGFP fibroblasts, GFP high-content imaging, set 2 | XiGFP mouse fibroblasts, % GFP-positive cells imaging, 3 d; cells co-treated with 5-aza-dC sensitizer; scaled so ellipticine positive control = 100% | actives 0.055% (n = 360,000) | activation, % at 7.58 µM | AID 743238, 2013;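 active = mean normalized replicate activation at least 10% and every replicate at or above 10%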
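Schedule: 3 d treatment, 15 min room-temperature fixation; system: 68-5-11 XiGFP fibroblast line; buffer or medium: DMEM plus 5-aza-dC sensitizer; control set: ellipticine 6 µM positive control; compound: one concentration, pinned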
PGC1a acetyl inh – inhibitors of PGC1a acetylation signal, primary screen, cell-based, U2OS, AlphaScreen, inhibitor mode; actives 0.17% (n = 350,000); inhibition, % at 15.6 µM; AID 651687, 2012; AlphaScreen anti-acetyl-lysine; with virally co-expressed GCN5 acetyltransferase;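 active = every replicate shows inhibition of at least 40%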
AF4-AF9 inh – inhibitors of AF4 peptide binding to AF9, primary screen, biochemical, AlphaScreen, biotin-AF4 peptide, FLAG-AF9, single point; inhibition, % at 10 µM; AID 651704, 2012; actives 0.47% (n = 350,000);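 active = every replicate reaching a set inhibition limit, whatever the replicate mean, cut at about 25% in these data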
Target sequence (P42568 whole entry, looked up): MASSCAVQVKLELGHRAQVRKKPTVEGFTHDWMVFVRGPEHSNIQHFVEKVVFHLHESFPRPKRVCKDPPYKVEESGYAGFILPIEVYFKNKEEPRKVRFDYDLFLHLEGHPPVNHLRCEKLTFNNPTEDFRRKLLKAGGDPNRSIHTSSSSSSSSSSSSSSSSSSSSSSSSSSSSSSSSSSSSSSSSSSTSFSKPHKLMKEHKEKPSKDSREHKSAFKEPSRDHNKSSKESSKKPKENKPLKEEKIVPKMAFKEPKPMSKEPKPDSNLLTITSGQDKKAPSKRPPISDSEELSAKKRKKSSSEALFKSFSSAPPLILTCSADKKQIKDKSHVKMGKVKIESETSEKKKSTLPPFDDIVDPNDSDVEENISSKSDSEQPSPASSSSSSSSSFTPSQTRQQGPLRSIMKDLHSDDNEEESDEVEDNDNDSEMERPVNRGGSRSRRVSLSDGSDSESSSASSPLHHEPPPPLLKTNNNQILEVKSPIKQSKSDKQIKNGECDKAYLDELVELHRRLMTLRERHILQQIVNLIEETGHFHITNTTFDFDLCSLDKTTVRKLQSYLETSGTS
PAX8 inh HTS – inhibitors of PAX8-driven TPO luciferase reporter, primary screen, RMG-I cells, single concentration; actives 1.2% (n = 360,000); AID 652154, 2013; inhibition, % at 12.6 µM; SteadyGlo, 24 h;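 active = mean replicate inhibition at least 60% with every replicate also reaching 60%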;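 note: luciferase light reporting Pax8 driven TPO promoter activity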
EWS-Fli block – EWS/Fli-driven NR0B1 reporter inhibitors, primary screen, A673 cells, NR0B1 luciferase, luminescence, MLPCN library; viability-normalised; inhibition, % at 12.6 µM; actives 0.67% (n = 350,000); AID 651661, 2012;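 active = mean inhibition of at least 50% after viability correction, with every replicate also passing that limit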;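 note: firefly luciferase signal divided by Alamar Blue viability fluorescence both relative to DMSO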
A number is an active result; . = inactive; ? = inconclusive; / = no result given. Shown are actives, neighbours in structure and some others; about 2.1% of the full set was active somewhere.

SMILES | GSIS activator | Xi reactivation | PGC1a acetyl inh | AF4-AF9 inh | PAX8 inh HTS | EWS-Fli block
CCOC(=O)C1CCCN(C(=O)C2c3ccccc3Oc3ccccc32)C1 (centres undefined) | / | / | . | / | . | /
COC(=O)C[C@H]1CC[C@@H]2[C@@H](COc3ccc(NC(=O)c4cc(C)on4)cc3C(=O)N2C)O1 | . | . | . | . | . | .
Cc1cc(C(=O)Nc2ccc3c(c2)C(=O)N(C)[C@H]2CC[C@H](CC(=O)N[C@@H](C)c4ccccc4)O[C@H]2CO3)no1 | . | . | . | . | . | .
COCCn1c(=O)[nH]c2cc(C(=O)Nc3cc(OC)c(OC)c(OC)c3)ccc2c1=O | 47 | . | / | . | . | .
Cc1nc2[nH]c(=O)c3c(n2n1)NC1=C(C(=O)CC(C)(C)C1)C3c1ccccc1 (centres undefined) | / | / | 84 | / | . | /
O=C(C[C@H]1C[C@@H]2c3cc(NC(=O)Nc4ccccc4F)ccc3O[C@@H]2[C@@H](CO)O1)NCc1ccccn1 | . | . | . | . | . | .
COc1cc2c(cc1OC)C(c1ccccc1)N(C(=O)CCl)CC2 (centres undefined) | / | / | . | / | . | /
C[C@H](CO)N1C[C@H](C)[C@@H](CN(C)CC2CCCCC2)Oc2ccc(NC(=O)Nc3ccccc3)cc2CC1=O | . | . | . | . | . | .
CCN=C1S/C(=C\c2sccc2C)C(=O)N1CC | 63 | . | . | . | . | .
Cc1[nH]n(-c2ccccc2)c(=O)c1N=Nc1ccccc1O | . | . | . | . | 65.5 | .
COc1ccc(C(=O)NC(=S)Nc2ccc3c4c(cccc24)CC3)cc1OC | 96 | . | / | / | . | /
Cc1ccc2c(c1)C=CC(C#N)N2C(=O)c1ccccc1 (centres undefined) | 50 | . | / | . | . | ?
COc1cccc(S(=O)(=O)Nc2ccc3c(c2)OC[C@@H](C)N(Cc2ccccc2F)C[C@@H](C)[C@@H](OC)CN(C)C3=O)c1 | . | . | . | . | . | .
CCCC(=O)Nc1ccc(Cl)c(NC(=S)NC(=O)c2cc3ccccc3o2)c1 | . | . | / | . | 72.8 | .
COc1cccc(N2CCN(c3nc(-c4ccccc4C)cc(=O)[nH]3)CC2)c1 | . | . | / | . | 70 | .
Cc1ccc(S(=O)(=O)N=Nc2c(O)[nH]c3ccccc23)cc1C | / | / | / | / | . | /
N#C/C(=C\c1ccc(-c2ccc(F)cc2)o1)C(=O)Nc1nc(-c2cccs2)cs1 | . | . | / | . | . | .
Cc1ccc(C2(CC(=O)Nc3nccs3)CCOC(C(C)C)C2)cc1 (centres undefined) | . | . | . | / | . | /
O=C(c1ccc(CS(=O)c2ccccc2Cl)o1)N1CCN(c2ccccc2)CC1 (centres undefined) | . | . | / | . | . | 56.0
CCN1CCN(c2cc(C)c3cc(NC(=O)c4cccs4)ccc3n2)CC1 | . | 12 | . | ? | . | .
CCOc1ccc(/C=C/C(=O)Oc2ccccc2)cc1 | . | . | . | . | . | .
Nc1ccc(C(=O)OCc2csc(-c3ccccc3)n2)cc1[N+](=O)[O-] | 46 | . | / | / | . | /
CCCCCCCCCCCCCCCC[n+]1ccccc1 | 497 | . | . | . | 95 | 60
C[C@@H]1CN([C@@H](C)CO)C(=O)c2cc(NC(=O)CCCN(C)C)ccc2O[C@H]1CN(C)Cc1ccc(-c2ccccc2)cc1 | . | . | . | . | . | .
COc1cccc(Nc2nnc(SCN3C(=O)c4ccccc4C3=O)s2)c1 | / | . | . | . | 84 | .
SMILES | GSIS activator | Xi reactivation | PGC1a acetyl inh | AF4-AF9 inh | PAX8 inh HTS | EWS-Fli block
CC(C)Cc1nn2c(=O)cc(COc3ccc(NC(=O)c4ccco4)cc3)nc2s1 | 47 | . | . | . | . | .
COc1ccc(-c2nnc3ccc(SCC(=O)NCc4ccco4)nn23)cc1OC | . | / | . | / | / | /
CC(C)NC(=O)Nc1cccc2c1O[C@H](CN(C)Cc1ccccc1)[C@@H](C)CN([C@H](C)CO)C2=O | . | . | . | . | . | .
O=C(C[C@@H]1CC[C@@H]2[C@H](COC[C@H](O)CN2C(=O)Nc2ccc(Cl)cc2)O1)N1CCCCC1 | . | . | . | . | . | .
Cc1ccc(N(C(=O)Cn2nnc3ccccc32)C(C(=O)NCc2ccccc2)c2ccccn2)cc1 (centres undefined) | . | . | . | / | . | /
O=C(C[C@H]1CC[C@@H]2[C@H](COC[C@@H](O)CN2C(=O)Nc2ccc(C(F)(F)F)cc2)O1)NCC1CCCCC1 | . | . | . | . | / | /
O=C(NCC[C@H]1CC[C@H](NC(=O)C2CCC2)[C@H](CO)O1)c1cc(Cl)cc(Cl)c1 | . | . | . | . | . | .
CN(CC(=O)Nc1cccc(F)c1)C(=O)Cc1ccsc1 | . | . | . | . | . | .
O=C(C#Cc1ccccc1)Nc1ccccc1F | . | . | . | . | . | .
COc1ccccc1CCn1cnc(-c2ccccc2OC)c1CC(C)C | 65 | . | / | ? | . | .
CC1CCCC(NC(=O)COC(=O)c2ccccc2Sc2ccccc2C#N)C1C (centres undefined) | . | . | . | . | 133 | .
Cc1nc(CN2CCN(S(=O)(=O)c3c(Cl)cc(Br)cc3Cl)CC2)cs1 | 68.5 | . | / | . | . | .
C[C@H](CO)N1C[C@H](C)[C@@H](CN(C)Cc2ccc(-c3ccccc3)cc2)Oc2ccc(N(C)C)cc2CC1=O | . | . | . | 58.8 | . | .
COc1cc(OC)cc(C2=Cc3ccccc3C(CC(C)=O)N2c2ccc(-c3cccs3)cc2)c1 (centres undefined) | . | . | / | . | 69.7 | .
COc1ccc(Cn2c(-c3ccc(C)cc3)c[n+]3ccccc23)cc1 | . | . | . | . | 88 | .
COCCn1c(=O)[nH]c2cc(C(=O)OC)ccc2c1=O | / | / | . | / | / | /
C[C@@H]1CCCCO[C@@H](CN(C)Cc2ccncc2)[C@@H](C)CN([C@H](C)CO)C(=O)c2cc(NC(=O)Nc3ccc(C(F)(F)F)cc3)ccc2O1 | . | . | . | . | . | .
C[C@@H]1CCCCO[C@@H](CN(C)CC2CC2)[C@H](C)CN([C@H](C)CO)C(=O)c2cc(NC(=O)Nc3ccc4c(c3)OCO4)ccc2O1 | . | . | . | ? | . | /
COc1ccc(-n2sc3ccccc3c2=O)cc1 | 86.6 | . | / | . | . | .
CC(=O)N(C)C[C@@H]1Oc2ncc(-c3ccccc3C)cc2C(=O)N([C@H](C)CO)C[C@H]1C | . | . | . | . | / | .
COc1cccc(S(=O)(=O)N[C@@H]2CC[C@H](CCNC(=O)Nc3cc(F)ccc3F)O[C@@H]2CO)c1 | . | . | . | . | . | .
O=C(CCN1C(=O)/C(=C/c2ccccc2Cl)SC1=S)N1CCCC1 | . | . | . | . | 83 | .
OC[C@@H]1Nc2ccc(C3=CCCCC3)cc2[C@@H]2[C@H]1CCN2Cc1nccs1 | . | . | . | 25 | / | /
Cc1cccc(N2C(=O)c3cccc4c(N5CCCCC5)c([N+](=O)[O-])cc(c34)C2=O)c1C | . | . | . | / | . | /
COc1cc(/C=N/Nc2nc(Nc3ccccc3)nc(-n3nc(C)cc3C)n2)cc(OC)c1OC | . | . | . | . | 80 | .
